hERG rescue – hERG rescue from dofetilide block, primary screen, cell-based, CHO-hERG, FluxOR thallium flux, dofetilide IC70. Voltage-gated inwardly rectifying potassium channel KCNH2 (Homo sapiens), Q12809. dofetilide IC70 present. activation (rescue from dofetilide block), less the hit threshold, % at 10 µM. actives 0.51% (n = 310,000). AID 1511, 2009;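 active means activation above the mean of controls blocked by dofetilide plus 5 SD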;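 further: thallium influx through hERG after potassium depolarization seen as dye fluorescence rise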
KCNQ1 act – potentiators or activators of KCNQ1 channel, primary screen, cell-based, thallium flux, high-throughput; CHO-K1 KCNQ1, thallium flux FluxOR fluorescence; active compounds read high; B-score at 10 µM; actives 0.35% (n = 310,000); AID 2648, 2010;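 active means fluorescence ratio B-score, a plate-corrected score, at least three library SD, with initial intensity B-score within 5 SD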
Target sequence (P51787 whole entry, looked up): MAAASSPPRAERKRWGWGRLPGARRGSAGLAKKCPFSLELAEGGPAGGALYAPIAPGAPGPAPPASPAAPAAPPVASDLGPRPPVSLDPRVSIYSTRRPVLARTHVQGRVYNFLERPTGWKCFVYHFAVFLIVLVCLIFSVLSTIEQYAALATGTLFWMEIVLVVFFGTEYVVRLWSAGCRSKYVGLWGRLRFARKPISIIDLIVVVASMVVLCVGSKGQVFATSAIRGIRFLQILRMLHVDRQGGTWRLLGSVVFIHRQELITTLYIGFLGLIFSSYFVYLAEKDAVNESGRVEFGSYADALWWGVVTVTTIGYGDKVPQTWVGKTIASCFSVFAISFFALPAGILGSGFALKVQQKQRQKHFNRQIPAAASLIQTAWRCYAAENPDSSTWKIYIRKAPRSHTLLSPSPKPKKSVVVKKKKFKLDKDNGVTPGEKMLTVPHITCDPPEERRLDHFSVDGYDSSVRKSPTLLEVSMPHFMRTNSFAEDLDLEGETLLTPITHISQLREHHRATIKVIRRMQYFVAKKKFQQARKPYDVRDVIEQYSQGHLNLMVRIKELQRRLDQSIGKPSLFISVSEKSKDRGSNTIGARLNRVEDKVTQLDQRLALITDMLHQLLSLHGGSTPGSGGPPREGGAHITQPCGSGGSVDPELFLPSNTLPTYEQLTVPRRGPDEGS
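System: Stable KCNQ1 CHO-K1 line | Incubation: 90 min dye loading and 20 min compound exposure, both at room temperature | Measure: Ratio B score | Medium: Assay buffer for compound exposure, DMSO matched across wells | Compound dosing: Single-concentration screen | Probe or stimulus: K+/Tl+ depolarizing stimulus | Measured by: Kinetic FluxOR fluorescence, 10 s baseline plus 110 s post-stimulus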
KCNQ1 inh – inhibitors of human KCNQ1 channel, primary screen, cell-based, thallium flux, high-throughput. actives 1.3% (n = 310,000). AID 2642, 2010. CHO-K1 KCNQ1, FluxOR thallium flux fluorescence; active compounds read high. B-score at 10 µM. Potassium voltage-gated channel subfamily KQT member 1 (Homo sapiens), P51787;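 active means compounds whose thallium flux B-score, printed positive for inhibition, exceeds three library SD while starting fluorescence stays within three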;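 further: channel opened by potassium depolarization with thallium stimulus after 20 min compound exposure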
KCNK9 inh – KCNK9 potassium channel inhibitors, primary screen, HEK293 cells, thallium flux; Potassium channel subfamily K member 9 (Homo sapiens), Q9NPC2; FluxOR thallium flux fluorescence; active compounds read low; B-score at 10 µM; actives 1.2% (n = 310,000);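 active means ratio B-score over 3 SD below the library mean, with starting fluorescence within 5 SD of its mean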;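 further: negative B-score means less thallium flux so channel inhibition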
Cl transport mod – KCC2 cotransporter modulators, thallium flux, primary screen, cell-based, HEK293 KCC2, FluoZin-2 fluorescence, MLSMR. Solute carrier family 12 member 5 (Homo sapiens), Q9H2X9. KCC2 cells, thallium flux FluoZin-2 fluorescence. actives 2.2% (n = 190,000). B-score of Tl+ flux slope (higher = more flux/activation; lower = inhibition) at 10 µM;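 active means thallium flux slope and its plate-corrected score both differing from the plate sample mean at a set confidence after two filtering rounds, in either direction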;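 further: slope of fluorescence scaled to starting intensity during 10 to 20 s after thallium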
KCNK3 inh – human KCNK3 channel inhibitors, primary screen, CHO cells, FluxOR thallium flux, B-score; B-score at 10 µM; AID 602410, 2012; actives 0.84% (n = 340,000); FluxOR fluorescence; active compounds read low;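 active means B-score under library mean minus 4 SD, starting fluorescence ratio at most library mean plus 5 SD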;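 further: more negative B-score means stronger inhibition of thallium flux through KCNK3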
The depositor's hits bear a star; i = inactive; / = no result given. In the library only some 4.1% were active in any assay of this set; here they are far more common.

SMILES	hERG rescue	KCNQ1 act	KCNQ1 inh	KCNK9 inh	Cl transport mod	KCNK3 inh
O=C(Nc1ccn(CC(=O)N2CCN(c3ccccn3)CC2)c(=O)n1)OCc1ccccc1	/	/	/	/	/	i
CC(C)n1cc(NC(=O)c2cc(-c3ccccc3)on2)cn1	-2.2	11*	i	i	33.1*	i
O=C(/C=C/c1ccccc1Cl)c1ccccc(=O)c1O	16.4*	14*	i	i	31*	i
COC(=O)c1ccc(/C=C/c2ccc3cccc(OC)c3n2)cc1	44.4*	i	i	i	-2.08	i
Cc1ccccc1OCCCc1c(C)n[nH]c1C	-6.7	i	i	i	-0.382	i
CCCCNC(=O)/C(C#N)=C/c1ccc2c(c1)OCCO2	-8.4	i	i	i	0.163	i
O=C(CN1CCCCCC1)Nc1ccc(Oc2ccccc2)cc1	18.2*	19*	i	i	i	i
COc1ccc(/C=C(\C#N)C(=O)c2c(C)[nH]c3ccccc23)cc1OC	-23.1	i	6*	i	-2.07	i
Cc1ccc(C(=O)N2CCN(c3ccc(NC(=S)NC(=O)c4cccs4)cc3)CC2)cc1	-4.2	i	i	i	1.9	i
CCOCCCNC(=O)CSc1nnc(-c2ccc(S(=O)(=O)N3CCCC3)cc2)n1C	-8.7	i	i	i	/	i
COc1ccc(O)c(C(=O)CC(=O)c2ccncc2)c1	/	/	/	/	/	i
O=C(Nc1ncc(Cc2cccc(Cl)c2)s1)c1cccs1	-3.9	i	i	-6.65*	-0.654	i
NC(=O)NNc1ncc(C(F)(F)F)cc1Cl	-6.0	i	i	i	1.49	i
O=C(C1COc2ccccc2O1)N1CCN(Cc2ccc3c(c2)OCO3)CC1 (centres undefined)	-4.8	i	i	i	0.888	i
COc1ccc(S(=O)(=O)N2CCc3ccccc32)cc1C(=O)Nc1ccc(C(N)=O)cc1	-2.4	i	i	i	/	i
CCCCN(CCCC)C1=Nc2ccccc2N/C1=C(/C#N)C(=O)OCC	-7.5	i	7*	i	0.282	i
CCCn1nc(C(=O)NCC2COc3ccccc3O2)c2ccccc2c1=O (centres undefined)	/	/	/	/	/	i
Cc1ccc(C)c(OCC(=O)Nc2cc(C(=O)O)cc(C(=O)O)c2)c1	-4.5	i	i	i	2.59	i
CCCc1nc2oc3c(Cl)ncnc3c2c2c1CCCC2	-4.0	i	i	i	-1.07	i
Cc1c(Cl)cccc1NC(=S)NCCc1ccc(C(F)(F)F)cc1	-9.6	i	7*	i	-0.0517	i
CC(=O)Nc1c(Cl)cc2c(c1Cl)C(=O)c1ccccc1-2	/	/	/	/	/	i
COC(=O)/C=C1\OC(c2ccccc2)=CC1=O	-34.2	i	8*	i	-0.306	/
CC(=O)NC(CC(=O)OCC(=O)N1CCN(S(=O)(=O)c2ccc(C)cc2C)CC1)c1ccccc1 (centres undefined)	/	/	/	/	/	i
Cc1nnc2n(-c3ccccc3)c(=O)c3c4c(sc3n12)COC(C)(C)C4	-4.2	i	i	i	-3.17	i
CS(=O)(=O)Cc1cc(N2CCCC2)nc(-c2ccccc2)n1	-5.5	i	i	i	0.0794	i
CN(C)C(=O)CCc1ccc2c3c([nH]c2c1)[C@]1(C)[C@@H](C(=O)N2CCOCC2)C[C@H](CC(=O)NCCC2=CCCCC2)C(=O)N1CC3	/	/	/	/	/	i

High-throughput results from PubChem.
